≈ marks a conversion by molar mass, not a printed value. Calls of active or inactive are those of the source. The calls are words filed in the database; no cut-off is given here.
What was measured:
[1] = system: P388; assay: Effective dose against 50% reduction in Murine leukemia (P-388) cell number after 3-day incubation; - indicates inactive; assay type: functional, cell-based; settings: Mus musculus
[2] = system: HCT-8; assay: Effective dose against 50% reduction in Human ileocecal carcinoma (HCT-8) cell number after 3-day incubation.; assay type: functional, cell-based
[3] = system: A549; assay: Effective dose against 50% reduction in Human lung carcinoma (A-549) cell number after 3-day incubation.; assay type: functional, cell-based
[4] = system: TE-671; assay: Effective dose against 50% reduction in Human CNS tumor (TE671) cell number after 3-day incubation; - indicates inactive; assay type: functional, cell-based
[5] = system: KB; assay: Effective dose against 50% reduction in Human epidermoid carcinoma of the nasopharynx (KB) cell number after 3-day incubation; - indicates inactive; assay type: functional, cell-based
[6] = system: RPMI; assay: Effective dose against 50% reduction in Human melanoma (RPMI)cell number after 3-day incubation; - indicates inactive; assay type: functional, cell-based
[7] = target: DNA topoisomerase II (Homo sapiens) (UniProt P11388+Q02880); assay: Inhibitory activity against DNA topoisomerase II at dose 100 uM; assay type: protein assay
Outline: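 Topo II activity read as ATP-dependent unknotting of P4 DNA. Test compound at 100 µM; % inhibition is relative to enzyme and DNA control reactions. VP-16 served as the reference inhibitor.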

[8] = system: H9; assay: Effective dose against growth of HIV infected H9 lymphocytes; assay type: functional; settings: Homo sapiens, read-out: ED50 (the source's name)
[9] = system: H9; assay: Inhibitory activity against growth of uninfected H9 lymphocytes; assay type: functional, cell-based; settings: Homo sapiens
Outline: (§1)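 Uninfected H9 cultures exposed to compound diluted in medium for 4 days at 37 °C. Cell density counted in a Coulter counter; IC₅₀ determined.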

[10] = Therapeutic index valued has been determined in H9 cells; assay type: cell-based; settings: human, read-out: Therapeutic index
[11] = system: H9; assay: Effective dose against H9 cell lines; assay type: functional, cell-based; settings: Homo sapiens
[12] = target: Tubulin alpha chain (Sus scrofa, UniProt P02550); assay: Inhibitory activity of the compound against tubulin polymerization; assay type: functional
[13] = system: H9; assay: Inhibitory concentration required to inhibit uninfected growth of H9 lymphocytes by 50%; assay type: functional, cell-based; settings: Homo sapiens; outline: as §1
[14] = system: H9; assay: Effective dose required to inhibit virus replication growth by 50%; assay type: functional; settings: Homo sapiens, H9, read-out: ED50
[15] = system: KB; assay: Effective dose against Human epidermoid carcinoma of the nasopharynx; - indicates inactive; assay type: functional, cell-based
[16] = system: H9; assay: Effective dose against growth of HIV infected H9 lymphocytes by 50%; assay type: functional; settings: Homo sapiens, read-out: ED50 (the source's name)
[17] = system: H9; assay: Inhibitory activity against growth of uninfected H9 lymphocytes by 50%; assay type: functional, cell-based; settings: Homo sapiens; outline: as §1
[18] = system: RPMI; assay: Effective dose against 50% reduction in Human melanoma(RPMI) cell number after 3-day incubation; assay type: functional; settings: 72 h, read-out: ED50 (the source's name)
[19] = system: HCT-8; assay: Effective dose against 50% reduction in Human ileocecal carcinoma (HCT-8) cell number after 3-day incubation; assay type: functional; settings: HCT-8, 72 h, read-out: ED50 (the source's name)
[20] = system: RPMI; assay: Effective dose against 50% reduction in Human melanoma (RPMI)cell number after 3-day incubation; assay type: functional; settings: 72 h, read-out: ED50 (the source's name)
[21] = system: KB; assay: Effective dose against 50% reduction in Human epidermoid carcinoma of the nasopharynx (KB) cell number after 3-day incubation; assay type: functional; settings: 72 h, read-out: ED50 (the source's name)
[22] = system: P388; assay: Effective dose against 50% reduction in Murine leukemia (P-388) cell number after 3-day incubation; assay type: functional; settings: Mus musculus, P388, 72 h; read-out: ED50 (the source's name)

Tubulin alpha chain, sequence (P02550 whole entry, looked up): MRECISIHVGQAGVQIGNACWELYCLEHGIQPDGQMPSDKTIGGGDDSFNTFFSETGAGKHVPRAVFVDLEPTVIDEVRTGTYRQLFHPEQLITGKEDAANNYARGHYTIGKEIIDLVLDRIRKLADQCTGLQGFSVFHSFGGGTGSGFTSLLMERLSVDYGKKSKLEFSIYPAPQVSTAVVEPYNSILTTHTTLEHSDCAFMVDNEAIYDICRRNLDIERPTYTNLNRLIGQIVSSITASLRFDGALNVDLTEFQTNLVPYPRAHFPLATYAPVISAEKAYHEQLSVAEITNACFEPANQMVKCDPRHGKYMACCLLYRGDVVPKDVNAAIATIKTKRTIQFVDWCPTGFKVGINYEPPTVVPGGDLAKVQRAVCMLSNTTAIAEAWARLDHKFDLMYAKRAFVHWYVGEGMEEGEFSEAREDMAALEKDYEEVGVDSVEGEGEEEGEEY

With `COc1ccc2sc(-c3ccccc3)cc(=O)c2c1` as the compound, how does the ED50 [1] read?
The ED50 was “inactive”.

What about the ED50 [2] of the same compound?
The ED50 was “inactive”.

And the ED50 [3]?
The ED50 was “inactive”.

What about the ED50 [4] of the same compound?
The ED50 was “inactive”.

And the ED50 [5]?
Its ED50 is “inactive”.

And the ED50 [6]?
Its ED50 is “inactive”.

For `COc1cccc(-c2cc(O)c3cc(N4CCCC4)ccc3n2)c1`, which inhibition [7] is on record?
Its inhibition is 0%.

Which EC50 [8] does the source give for `Nc1ccc2sc(-c3ccccc3)cc(=O)c2c1` here?
Its EC50 is 7 µg/mL (≈ 27.6 µM).

And the IC50 [9]?
Its IC50 is 7.5 µg/mL (≈ 29.6 µM).

And the selectivity ratio [10]?
The selectivity ratio was 1.1.

Which results are given for `O=c1cc(-c2ccccc2)oc2cc(O)cc(O)c12` [CHRYSIN]?
EC50 [11]: 5 µM; selectivity ratio [10]: 9

For `COc1ccc(-c2oc3c(OC)c(OC)c(OC)c(O)c3c(=O)c2OC)cc1O`, which IC50 [12] is on record?
Its IC50 is 830 nM.

With `Cc1cn([C@H]2C[C@H](N=[N+]=[N-])[C@@H](CO)O2)c(=O)[nH]c1=O` [ZIDOVUDINE] as the compound, how does the IC50 [13] read?
Its IC50 is 2000 µM.

What about the EC50 [14] of the same compound?
Its EC50 is 0.04 µM.

For `O=c1cc(-c2ccccc2)sc2cccc(O)c12`, which ED50 [1] is on record?
The ED50 was “inactive”.

What about the ED50 [2] of the same compound?
The ED50 was “inactive”.

And the ED50 [3]?
Its ED50 is “inactive”.

What about the ED50 [4] of the same compound?
Its ED50 is “inactive”.

And the ED50 [5]?
Its ED50 is “inactive”.

And the ED50 [6]?
Its ED50 is “inactive”.

Which ED50 [1] does the source give for `O=c1cc(-c2ccccc2)sc2cc(O)ccc12` here?
Its ED50 is “inactive”.

And the ED50 [2]?
The ED50 was “inactive”.

What about the ED50 [3] of the same compound?
The ED50 was “inactive”.

What about the EC50 [8] of the same compound?
The EC50 was 7 µg/mL (≈ 27.5 µM).

What about the ED50 [4] of the same compound?
The ED50 was “inactive”.

What about the ED50 [5] of the same compound?
The ED50 was “inactive”.

What about the ED50 [6] of the same compound?
Its ED50 is “inactive”.

What about the IC50 [9] of the same compound?
Its IC50 is 40 µg/mL (≈ 157 µM).

What about the selectivity ratio [10] of the same compound?
Its selectivity ratio is 5.7.

With `COc1cccc2sc(-c3ccccc3)cc(=O)c12` as the compound, how does the ED50 [1] read?
Its ED50 is “inactive”.

And the ED50 [2]?
Its ED50 is “inactive”.

What about the ED50 [3] of the same compound?
The ED50 was “inactive”.

And the ED50 [4]?
The ED50 was “inactive”.

What about the ED50 [15] of the same compound?
Its ED50 is “inactive”.

What about the EC50 [16] of the same compound?
Its EC50 is 7 µg/mL (≈ 26.1 µM).

What about the selectivity ratio [10] of the same compound?
Its selectivity ratio is 1.

And the IC50 [17]?
The IC50 was 7 µg/mL (≈ 26.1 µM).

What about the EC50 [18] of the same compound?
Its EC50 is 5.5 µg/mL (≈ 20.5 µM).

For `Oc1cc(-c2ccccc2)nc2c(S)cccc12`, which EC50 [8] is on record?
Its EC50 is 12 µg/mL (≈ 47.4 µM).

And the IC50 [9]?
The IC50 was 35 µg/mL (≈ 138 µM).

And the selectivity ratio [10]?
Its selectivity ratio is 2.9.

Which results are given for `COc1cccc(-c2cc(=O)c3cc(OC)c(OC)cc3s2)c1`?
ED50 [3]: inactive; EC50 [19]: 6.35 µg/mL (≈ 19.3 µM); ED50 [4]: inactive; EC50 [20]: 5.5 µg/mL (≈ 16.7 µM); EC50 [21]: 5.5 µg/mL (≈ 16.7 µM); EC50 [22]: 0.61 µg/mL (≈ 1.86 µM)
